Test results as given in ChEMBL document CHEMBL1156630, “Investigations on the 4-quinolone-3-carboxylic acid motif. 2. Synthesis and structure-activity relationship of potent and selective cannabinoid-2 receptor agonists endowed with analgesic activity in vivo” (J Med Chem, 2008).
The source made the active and inactive calls. No cut-off for these calls is given here.

Experiments:
Cannabinoid receptor 2 = Cannabinoid receptor 2 (Homo sapiens, UniProt P34972); assay: Displacement of [3H]CP-55940 from human CB2 receptor expressed in HEK293 cells; type: cell-based
Homo sapiens = species: Homo sapiens; assay: Selectivity for human CB2 receptor over human CB1 receptor
Method in brief: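 Ratio Ki(CB1)/Ki(CB2) from radioligand displacement on HEK-cell membranes expressing human CB1 or CB2. Ki derived from IC50 via Cheng-Prusoff. Final DMSO below 0.1%.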

Cannabinoid receptor 1 = Cannabinoid receptor 1 (Homo sapiens, UniProt P21554); assay: biochemical; type: cell-based, HEK293
Mus musculus [1] = assay: Analgesic activity in mouse assessed as inhibition of formalin-induced nociceptive response at 3 mg/kg, ip in presence of AM630; type: functional, organism-based; set-up: dose 3 mg/kg
Method in brief: (§1)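 Mice, 8-10 per group, randomly assigned; 1.25% formalin into dorsal hind paw. Drug given ip in 10% DMSO/0.9% NaCl 15 min before formalin; AM630 3 mg/kg ip given 5 min before compound. Licking, lifting, flinching, shaking and favoring timed in 5-min bins over 60 min; second phase 15-60 min. Two-way ANOVA with Bonferroni.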

Mus musculus [2] = assay: Analgesic activity in mouse assessed as inhibition of formalin-induced nociceptive response at 3 mg/kg, ip; type: functional, organism-based; set-up: dose 3 mg/kg; method in brief: as §1

Chain of Cannabinoid receptor 1 (P21554 whole entry): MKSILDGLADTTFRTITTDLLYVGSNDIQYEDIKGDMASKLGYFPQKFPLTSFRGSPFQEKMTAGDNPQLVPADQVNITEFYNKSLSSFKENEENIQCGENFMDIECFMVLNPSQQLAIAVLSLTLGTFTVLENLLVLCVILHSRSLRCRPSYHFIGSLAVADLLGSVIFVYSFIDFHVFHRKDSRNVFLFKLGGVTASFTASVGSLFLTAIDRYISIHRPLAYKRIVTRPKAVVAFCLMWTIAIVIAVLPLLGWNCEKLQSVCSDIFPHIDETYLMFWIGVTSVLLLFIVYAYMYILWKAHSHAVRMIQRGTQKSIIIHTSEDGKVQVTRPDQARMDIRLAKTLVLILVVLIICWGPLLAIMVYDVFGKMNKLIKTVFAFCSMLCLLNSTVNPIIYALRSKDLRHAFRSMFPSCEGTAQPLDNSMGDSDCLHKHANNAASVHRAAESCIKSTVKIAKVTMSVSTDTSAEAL
Chain of Cannabinoid receptor 2 (P34972 whole entry): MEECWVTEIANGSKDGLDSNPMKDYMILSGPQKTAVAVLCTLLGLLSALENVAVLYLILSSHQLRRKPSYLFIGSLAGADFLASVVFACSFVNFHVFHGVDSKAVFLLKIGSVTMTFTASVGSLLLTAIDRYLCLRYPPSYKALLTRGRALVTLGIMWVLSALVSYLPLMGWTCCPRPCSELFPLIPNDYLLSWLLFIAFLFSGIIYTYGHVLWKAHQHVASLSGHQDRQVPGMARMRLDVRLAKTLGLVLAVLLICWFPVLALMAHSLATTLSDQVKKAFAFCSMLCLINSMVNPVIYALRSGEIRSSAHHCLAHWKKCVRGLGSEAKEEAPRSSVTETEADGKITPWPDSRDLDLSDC

Structure (SMILES)	Ki (Cannabinoid receptor 2)	Ratio Ki (Homo sapiens)	Ki (Cannabinoid receptor 1)	Activity (Mus musculus [1])	Activity (Mus musculus [2])
CCCCCn1cc(C(=O)NC23CC4CC(CC(C4)C2)C3)c(=O)c2c(OC)ccc(OC)c21	52.6 nM	39.9	2100 nM	–	–
CCCCCn1cc(C(=O)NC23CC4CC(CC(C4)C2)C3)c(=O)c2cc(/C=C/c3ccc(OC)cc3)ccc21	55.9 nM	47	2630 nM	–	–
CCCCCn1cc(C(=O)NC23CC4CC(CC(C4)C2)C3)c(=O)c2cc(F)c(-n3cccc3)cc21	3.6 nM	38.8	140 nM	–	–
C=CCCCn1cc(C(=O)NC23CC4CC(CC(C4)C2)C3)c(=O)c2cc(Br)ccc21	9.4 nM	74.4	696 nM	–	–
CCCCCn1cc(C(=O)N[C@H](C)c2ccccc2)c(=O)c2ccc(N3CCCC3)cc21	17.1 nM	9.4	160 nM	–	–
CCCCCn1cc(C(=O)N[C@H](C)c2ccccc2)c(=O)c2ccc(OCC)cc21	24.2 nM	1.2	29.7 nM	–	–
CCCCCn1cc(C(=O)NC23CC4CC(CC(C4)C2)C3)c(=O)c2ccc(Cl)c(C)c21	25.5 nM	> 393	> 10000 nM	–	–
CCCCCn1cc(C(=O)NC23CC4CC(CC(C4)C2)C3)c(=O)c2cc(Br)ccc21	14.3 nM	69.4	996 nM	–	–
C=CCCn1cc(C(=O)NC23CC4CC(CC(C4)C2)C3)c(=O)c2cc(Br)ccc21	23.8 nM	113	2680 nM	–	–
CCCCCn1cc(C(=O)N[C@H](C)c2ccccc2)c(=O)c2ccc(F)cc21	10.7 nM	1.3	14.3 nM	–	–
CCCCCn1cc(C(=O)NC23CC4CC(CC(C4)C2)C3)c(=O)c2cc(Sc3ccccc3)ccc21	3.4 nM	189	640 nM	–	–
CCCCCn1cc(C(=O)NC23CC4CC(CC(C4)C2)C3)c(=O)c2ccc(Sc3ccccc3)cc21	1.6 nM	3.3	5.3 nM	–	–
CCCCCn1cc(C(=O)NC23CC4CC(CC(C4)C2)C3)c(=O)c2cc(C(C)C)ccc21	–	–	–	inactive	Active
CCCCCn1cc(C(=O)NC23CC4CC(CC(C4)C2)C3)c(=O)c2cc(C(F)(F)F)ccc21	11.6 nM	217	2520 nM	–	–
C=CCn1cc(C(=O)NC23CC4CC(CC(C4)C2)C3)c(=O)c2c(OC)ccc(OC)c21	9.2 nM	> 1090	> 10000 nM	–	–
CCCCCn1cc(C(=O)NC23CC4CC(CC(C4)C2)C3)c(=O)c2ccc(S(=O)(=O)c3ccccc3)cc21	0.9 nM	–	6.1 nM	–	–
CCCCCn1cc(C(=O)NC23CC4CC(CC(C4)C2)C3)c(=O)c2ccc([S+]([O-])c3ccccc3)cc21 (stereo unspecified)	3.5 nM	8	28 nM	–	–
CCCCCn1cc(C(=O)NC23CC4CC(CC(C4)C2)C3)c(=O)c2ccccc21	4.7 nM	9	42.1 nM	–	–
CCCCCn1cc(C(=O)NC23CC4CC(CC(C4)C2)C3)c(=O)c2ccc(F)cc21	0.8 nM	38.1	30.5 nM	–	–
CCCCCn1cc(C(=O)NC23CC4CC(CC(C4)C2)C3)c(=O)c2cc(Oc3ccc(F)c(Cl)c3)ccc21	16.1 nM	46	739 nM	–	–
CCCCCn1cc(C(=O)NC23CC4CC(CC(C4)C2)C3)c(=O)c2cc(-c3ccccc3)ccc21	3.8 nM	> 2670	> 10000 nM	–	–
